Measured values from ChEMBL document CHEMBL1125382, “Benzazepinone calcium channel blockers. 2. Structure-activity and drug metabolism studies leading to potent antihypertensive agents. Comparison with benzothiazepinones” (J Med Chem, 1992).
pIC50, pKd: −log10 of the molar value.

Experiments:
Rattus norvegicus [1] = experiment: In vivo evaluation for the percentage decrease in blood pressure at 135 umol/kg administered through oral route in spontaneously hypertensive rats and observed for 12-18 h.; type: functional
In short: (§1)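 Male spontaneously hypertensive rats, 15 weeks old, dosed by oral gavage at 135 μmol/kg. Blood pressure recorded directly via an indwelling abdominal aortic catheter exteriorized in the intrascapular region. Sampled over 20-s intervals every 5 min for 24 h. Value is the maximum percent fall in systolic pressure from predrug control within the stated period, mean of five rats.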

Rattus norvegicus [2] = experiment: In vivo evaluation for the percentage decrease in blood pressure at 135 umol/kg administered through oral route in spontaneously hypertensive rats and observed for 6-12 h.; type: functional; in short: as §1
Oryctolagus cuniculus [3] = species: Oryctolagus cuniculus; experiment: Vasorelaxant effects in circumferential strips of potassium-depolarized rabbit aorta. (IC50 in rabbit aorta strips contracted with KCl(95% confidence interval)); type: functional, organism-based
In short: (§2)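 Circumferential strips of rabbit thoracic aorta, contracted by depolarization with 100 mM KCl, then exposed to various concentrations of compound.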

Rattus norvegicus [4] = experiment: In vivo evaluation for the percentage decrease in blood pressure at 135 umol/kg administered through oral route in spontaneously hypertensive rats and observed for 0-6 h.; type: functional; in short: as §1
Oryctolagus cuniculus [5] = species: Oryctolagus cuniculus; experiment: In vitro evaluation for the vasorelaxant effects in circumferential strips of potassium-depolarized rabbit aorta. (IC50 in rabbit aorta strips contracted with KCl; type: functional; in short: as §2
Oryctolagus cuniculus [6] = species: Oryctolagus cuniculus; experiment: In Vitro evaluation for the vasorelaxant effects in circumferential strips of potassium-depolarized rabbit aorta. (IC50 in rabbit aorta strips contracted with KCl; type: functional; in short: as §2
[7] = In Vitro evaluation for the affinity for the diltiazem receptor in isolated guinea pig skeletal muscle microsomal preparations by inhibiting [3H]diltiazem binding; type: microsomes, Cavia porcellus, Muscle tissue
In short: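 Membranes from male guinea pig (350–450 g) hind-limb muscle, mainly quadriceps and gastrocnemius, in 50 mM Tris-HCl. 125–250 μg protein incubated with [3H]-d-cis-diltiazem and competing drug, 250 μL final, 30 °C for 1 h. Rapid GF/B filtration and scintillation counting. Nonspecific binding defined with 100 μM unlabeled diltiazem. Kd calculated from concentration–response curves for inhibition of specific binding; ±SEM.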

Rattus norvegicus [8] = experiment: In vivo evaluation for the percentage decrease in blood pressure at 270 umol/kg administered through oral route in spontaneously hypertensive rats and observed for 12-18 h; type: functional

| SMILES | Decrease (Rattus norvegicus [1]) | Decrease (Rattus norvegicus [2]) | pIC50 (Oryctolagus cuniculus [3]; Oryctolagus cuniculus, Aorta) | Decrease (Rattus norvegicus [4]) | pIC50 (Oryctolagus cuniculus [5]; Oryctolagus cuniculus, Aorta) | pIC50 (Oryctolagus cuniculus [6]) | pKd [7] | Decrease (Rattus norvegicus [8]) | pIC50 (Oryctolagus cuniculus [5]) | pIC50 (Oryctolagus cuniculus [3]) |
| --- | --- | --- | --- | --- | --- | --- | --- | --- | --- | --- |
| COc1ccc([C@@H]2Cc3c(Cl)cccc3N(CCN(C)C)C(=O)[C@@H]2OC(C)=O)cc1 | 11% | 8% | 5.80 | 9% | – | – | – | – | – | – |
| CNCCN1C(=O)[C@H](OC(C)=O)[C@H](c2ccc(OC)cc2)Cc2cc(C(F)(F)F)ccc21 | 31% | 29% | – | 28% | 6.06 | – | – | – | – | – |
| COc1ccc([C@@H]2Cc3c(cccc3C(F)(F)F)N(CC=O)C(=O)[C@@H]2OC(C)=O)cc1 | – | – | – | – | – | < 5.52 | – | – | – | – |
| COc1ccc([C@@H]2Cc3c(cccc3C(F)(F)F)N(C[C@@H]3CCCN3)C(=O)[C@@H]2O)cc1 | 27% | 26% | – | 30% | – | 7.02 | – | – | – | – |
| COc1ccc([C@@H]2Sc3ccccc3N(CCN(C)C)C(=O)[C@@H]2OC(C)=O)cc1 (relative stereo) [DILTIAZEM] | 17% | 12% | 6.68 | 23% | – | – | 6.70 | – | – | – |
| COc1ccc([C@@H]2Cc3cc(Cl)ccc3N(CCN(C)C)C(=O)[C@@H]2OC(C)=O)cc1 | – | 14% | 5.82 | 13% | – | – | – | 18% | – | – |
| COc1ccc([C@@H]2Cc3c(cccc3C(F)(F)F)N(CCN(C)C)C(=O)[C@@H]2O)cc1 | 28% | 26% | 6.52 | 21% | – | – | – | – | – | – |
| COc1ccc([C@@H]2Cc3c(cccc3C(F)(F)F)N(C[C@H]3CCCN3C)C(=O)[C@@H]2OC(C)=O)cc1 | 18% | 21% | 5.96 | 20% | – | – | – | – | – | – |
| CNCCN1C(=O)[C@H](O)[C@H](c2ccc(OC)cc2)Cc2cc(C(F)(F)F)ccc21 | 14% | 15% | – | 14% | 5.72 | – | – | – | – | – |
| COc1ccc([C@@H]2Sc3cc(Cl)ccc3N(CCN(C)C)C(=O)[C@@H]2OC(C)=O)cc1 [CLENTIAZEM] | – | – | – | – | – | – | 7.09 | – | 6.62 | – |
| COc1ccc([C@H]2Cc3c(cccc3C(F)(F)F)N(CCN(C)C)C(=O)[C@@H]2OC(C)=O)cc1.Cl (relative stereo) | 11% | 9% | – | 5% | < 5.00 | – | 5.42 | – | – | – |
| COc1ccc([C@@H]2Cc3ccccc3N(CCN(C)C)C(=O)[C@@H]2OC(C)=O)cc1.Cl | – | 8% | 5.33 | 8% | – | – | 5.29 | 13% | – | – |
| COc1ccc([C@@H]2Cc3cc(C(F)(F)F)ccc3N(CCN(C)C)C(=O)[C@@H]2OC(C)=O)cc1.Cl (stereo in doubt) | 19% | 22% | 5.80 | 19% | – | – | 6.74 | – | – | – |
| COc1ccc([C@@H]2Sc3ccccc3N(CCN(C)C)C(=O)[C@@H]2OC(C)=O)cc1 [DILTIAZEM] | – | – | – | – | – | 5.74 | – | – | – | – |
| CNCCN1C(=O)[C@H](OC(C)=O)[C@H](c2ccc(OC)cc2)Cc2c1cccc2C(F)(F)F | 32% | 34% | 6.74 | 32% | – | – | – | – | – | – |
| COc1ccc([C@@H]2Cc3c(cccc3C(F)(F)F)N(CC(=O)O)C(=O)[C@@H]2OC(C)=O)cc1 | 4% | 3% | – | 6% | < 5.52 | – | – | – | – | – |
| COc1ccc([C@@H]2Cc3c(OC)cccc3N(CCN(C)C)C(=O)[C@@H]2OC(C)=O)cc1.Cl | 1% | 0% | 5.62 | 0% | – | – | – | – | – | – |
| COc1ccc([C@@H]2Sc3cc(Cl)ccc3N(CCN(C)C)C(=O)[C@@H]2OC(C)=O)cc1 (relative stereo) [CLENTIAZEM] | 24% | 26% | – | 41% | – | – | 7.02 | – | – | – |

| SMILES | Decrease (Rattus norvegicus [1]) | Decrease (Rattus norvegicus [2]) | pIC50 (Oryctolagus cuniculus [3]; Oryctolagus cuniculus, Aorta) | Decrease (Rattus norvegicus [4]) | pIC50 (Oryctolagus cuniculus [5]; Oryctolagus cuniculus, Aorta) | pIC50 (Oryctolagus cuniculus [6]) | pKd [7] | Decrease (Rattus norvegicus [8]) | pIC50 (Oryctolagus cuniculus [5]) | pIC50 (Oryctolagus cuniculus [3]) |
| --- | --- | --- | --- | --- | --- | --- | --- | --- | --- | --- |
| COc1ccc([C@@H]2Cc3c(cccc3C(F)(F)F)N(C[C@H]3CCCN3)C(=O)[C@@H]2O)cc1 | 18% | 18% | 6.05 | 17% | – | – | – | – | – | – |
| COc1ccc([C@@H]2Cc3cc(OC)ccc3N(CCN(C)C)C(=O)[C@@H]2OC(C)=O)cc1.Cl | 10% | 8% | – | 15% | – | – | – | – | – | – |
| COc1ccc([C@@H]2Cc3c(cccc3C(F)(F)F)N(C[C@@H]3CCCN3C)C(=O)[C@@H]2OC(C)=O)cc1 | 29% | 29% | – | 30% | 6.28 | – | – | – | – | – |
| COc1ccc([C@H]2Cc3cc(C(F)(F)F)ccc3N(CCN(C)C)C(=O)[C@H]2OC(C)=O)cc1.Cl (stereo in doubt) | 7% | 8% | < 5.00 | 7% | – | – | 5.20 | – | – | – |
| COc1ccc([C@H]2Cc3c(cccc3C(F)(F)F)N(CCN(C)C)C(=O)[C@H]2OC(C)=O)cc1.Cl (stereo in doubt; 4n) | 9% | 9% | 5.31 | 9% | – | – | 5.70 | – | – | – |
| COc1ccc([C@@H]2Cc3c(cccc3C(F)(F)F)N(CCN(C)C)C(=O)[C@@H]2OC(C)=O)cc1.Cl | 24% | 26% | – | 24% | 6.62 | – | – | – | – | – |
| COc1ccc([C@@H]2Cc3cc(C(F)(F)F)ccc3N(CCN(C)C)C(=O)[C@@H]2O)cc1.Cl | 14% | 9% | – | 8% | – | – | – | – | – | – |
| COc1ccc([C@@H]2Cc3c(cccc3C(F)(F)F)N(CCN(C)C)C(=O)[C@@H]2OC(C)=O)cc1.Cl (stereo in doubt) | 30% | 27% | 6.82 | 31% | – | – | 6.92 | – | – | – |
| COc1ccc(C2Sc3cc(OC)ccc3N(CCN(C)C)C(=O)C2OC(C)=O)cc1 (stereo not given) | – | – | – | – | 6.92 | – | 7.38 | – | – | – |
| COc1ccc([C@H]2Cc3cc(Cl)ccc3N(CCN(C)C)C(=O)[C@@H]2OC(C)=O)cc1 | 12% | 12% | – | 12% | – | – | 6.16 | – | – | – |
| COc1ccc([C@@H]2Cc3ccc(Cl)cc3N(CCN(C)C)C(=O)[C@@H]2OC(C)=O)cc1 | 4% | 2% | – | 7% | 5.11 | – | – | – | – | – |
| COc1ccc([C@@H]2Cc3c(cccc3C(F)(F)F)N(C[C@H]3CCCN3)C(=O)[C@@H]2OC(C)=O)cc1 | 26% | 22% | 6.20 | 21% | – | – | – | – | – | – |
| COc1ccc([C@@H]2Cc3c(cccc3C(F)(F)F)N(CCO)C(=O)[C@@H]2OC(C)=O)cc1 | 4% | 3% | – | 1% | – | – | – | – | – | – |
| COc1ccc([C@@H]2Cc3c(cccc3C(F)(F)F)N(C[C@@H]3CCCN3)C(=O)[C@@H]2OC(C)=O)cc1 | 38% | 39% | – | 45% | – | – | – | – | – | – |
| COc1ccc([C@H]2Cc3cc(Cl)ccc3N(CCN(C)C)C(=O)[C@H]2OC(C)=O)cc1 (relative stereo) | 9% | 4% | – | 1% | – | – | 5.09 | – | – | – |
| COc1ccc([C@H]2Cc3c(cccc3C(F)(F)F)N(CCN(C)C)C(=O)[C@H]2OC(C)=O)cc1.Cl (stereo in doubt; 4p) | 7% | 8% | – | – | – | – | 5.92 | – | – | 5.41 |
| COc1ccc([C@@H]2Cc3cc(C(F)(F)F)ccc3N(CCN(C)C)C(=O)[C@@H]2OC(C)=O)cc1.Cl | 18% | 19% | – | – | – | – | – | – | – | – |
| CNCCN1C(=O)[C@H](O)[C@H](c2ccc(OC)cc2)Cc2c1cccc2C(F)(F)F | 22% | 20% | – | 16% | 6.16 | – | – | – | – | – |
